Bioassay records (PubChem BioAssay)
TCR CD3 inh = blocks the human TCR-CD3 interaction. TAMRA-labeled TCR probe fluorescence, biochemical. inhibition, % at 9.4 µM. actives 0.37% (n = 360,000); in the data active means inhibition above about 19%;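 further: recombinant mutant TCR 2C K166C tagged with TAMRA read by polarization; 0% = receptor in buffer alone and 100% = receptor with positive control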
SIAE primary = inhibitors of human sialic acid acetylesterase SIAE. Q9HAT2. SIAE FP-Rh probe binding, fluorescence polarization. inhibition, % at 9.66 µM. actives 0.69% (n = 370,000). AID 1053197;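 active means inhibition above a cutoff: mean of compounds within the control limits plus 3 SD of those, cut at about 17% in these data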;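 further: 0% = plate median of compound wells and 100% = probe without SIAE protein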
PRMT1 FP inh = PRMT1 (human) inhibition, primary screen; Q99873; recombinant PRMT1, activity-based probe fluorescence polarization; inhibition, % at 2.79 µM; actives 1.3% (n = 370,000); AID 652257;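 active means inhibition above about 21% made by adding two undisclosed values, limit read from the data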
Target sequence (Q99873 whole entry, looked up): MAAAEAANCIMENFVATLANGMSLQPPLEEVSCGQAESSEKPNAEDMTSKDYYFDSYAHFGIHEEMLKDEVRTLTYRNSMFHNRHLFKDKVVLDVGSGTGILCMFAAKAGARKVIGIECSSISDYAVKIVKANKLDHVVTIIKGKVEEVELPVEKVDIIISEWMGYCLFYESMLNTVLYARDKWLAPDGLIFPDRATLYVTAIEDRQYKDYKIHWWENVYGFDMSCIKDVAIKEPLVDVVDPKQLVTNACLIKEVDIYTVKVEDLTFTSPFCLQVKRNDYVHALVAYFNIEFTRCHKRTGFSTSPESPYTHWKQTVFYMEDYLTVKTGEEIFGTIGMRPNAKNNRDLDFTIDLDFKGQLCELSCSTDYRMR
ATG4B inhibitor = blocks human ATG4B protease cleavage of LC3 substrate; ATG4B cleavage of LC3-PLA2, NBD-HPC fluorescence, 1 h; Q9Y4P1; actives 0.51% (n = 340,000); inhibition, % at 8.33 µM; in the data active means inhibition above about 40%
ABHD4 inh = ABHD4 (mouse) inhibition, primary FP screen; Q8VD66; purified mABHD4, FP-Rh probe fluorescence polarization; inhibition, % at 8.92 µM; actives 0.54% (n = 370,000); AID 720543;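 active means inhibition exceeding the mean over every tested compound plus 3 SD, cut at about 30% in these data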;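 further: 0% = plate median of compound wells and 100% = S159A mutant with DMSO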
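Assay system: wild-type mouse ABHD4 protein; compound: single nominal dose of 8.92 µM, 0.89% DMSO final; schedule: 45 min + 60 min at 25 °C; measured by: FP readout, ex 525 nm / em 598 nm; evaluation: % inhibition of FP-Rh probe binding versus controls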
HTRA1 inh = blocks human HTRA1 serine peptidase. inhibition, % at 5.96 µM. recombinant HTRA1, FP-rhodamine activity-based probe, fluorescence polarization. actives 0.5% (n = 340,000); in the data active means inhibition above about 36%;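 further: 0% = enzyme with DMSO and 100% = wells lacking enzyme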
PRMT1 inh conf = confirmation of human PRMT1 inhibitors; inhibition, % at 2.79 µM; recombinant His-PRMT1, activity-based probe fluorescence polarization; shares compounds with PRMT1 FP inh; actives 42% (n = 3,300);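 active means mean inhibition across replicates above the hit cutoff derived for the earlier primary screen, cut at about 22% in these data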
Starred values were filed as active, the others as inactive; / = no result given. An excerpt weighted towards active compounds, which were near 2.9% of everything screened.

SMILES	TCR CD3 inh	SIAE primary	PRMT1 FP inh	ATG4B inhibitor	ABHD4 inh	HTRA1 inh	PRMT1 inh conf
CC1CC(C)CN(S(=O)(=O)c2ccc(C(=O)N3CCCC3)cc2)C1 (configuration not stated)	4	9	-2	7	3	-2	/
O=C(O)CN1C(=O)C=CC1=O	6	1	64*	/	2	3	75*
Nc1ncc2c(n1)CC(c1ccco1)CC2=O (configuration not stated)	-5	16	28*	-1	12	9	4
O=S1(=O)CC2c3ccccc3CN2CN1C1CCCC1 (configuration not stated)	/	-1	1	/	-42	/	/
COc1cccc(/C=N/NC(=O)c2oc3nc(-c4ccccc4)cc(-c4ccco4)c3c2N)c1	3	7	2	-19	9	8	/
Cc1ccccc1CS(=O)(=O)c1nnc([C@H](Cc2ccccc2)NC(=O)OC(C)(C)C)o1	2	2	38*	-3	10	-4	26*
COc1ccc(N2CCN(CCNS(=O)(=O)c3cccs3)CC2)cc1	/	3	6	/	7	/	/
COc1ccc(N2C(=O)CC(NCCNc3ccc([N+](=O)[O-])cn3)C2=O)cc1 (configuration not stated)	2	0	36*	-1	3	2	8
Cc1ccc(-c2nc3cnccn3c2Nc2ccc3c(c2)OCO3)o1	-1	1	26*	-7	12	8	2
Cc1ccc(Cc2cnc(N3C(=N)SC(C)C3=O)s2)cc1 (configuration not stated)	0	-1	4	2	-1	-2	/
COc1ccccc1N1CCN(S(=O)(=O)c2ccc3c(c2)CCC(=O)N3)CC1	/	1	1	/	3	/	/
CCOC(=O)[C@]12CCCC=C1N(CCCOC)C(=O)[C@@H]2CC(=O)N1CCN(C(=O)c2ccco2)CC1	/	4	5	/	-3	/	/
CCC[C@H]1[C@@H](N(C)Cc2ccccc2)CC[C@@]23CCCN2C(=O)CCC[C@@H]13	/	4	-5	/	5	/	/
Nc1[nH]c(C(=O)c2ccc(Br)cc2)c(-c2c(F)cccc2F)c1C(=O)NCCc1c[nH]c2ccccc12	1	7	0	/	29	/	/
COc1ccc(NS(=O)(=O)c2ccc(N3CCCC3)c(NC(=S)Nc3ccc(SC(F)F)cc3)c2)cc1	-4	-7	29*	-7	1	-8	3
Cn1c(=O)c2cc(S(=O)(=O)N3CCN(c4ccccc4Cl)CC3)ccc2n(C)c1=O	/	0	2	/	4	/	/
O=C1C=CC(=O)N1CCCCCCN1C(=O)C=CC1=O	1	9	93*	2	5	/	90*
O=C(NC1CCSc2ccccc21)c1cccc(Br)c1 (configuration not stated)	9	-4	2	7	-14	-15	/
C=CCn1c(=S)[nH]c2scc(-c3ccc(C)o3)c2c1=O	6	6	28*	-8	-6	-4	16
Cc1ccc(O)c(CNc2cccc3cccnc23)c1	-6	4	-1	-5	7	22	/
Cc1c(C2Nc3ccccc3NC3=C2C(=O)CC(C)(C)C3)cnn1C (configuration not stated)	7	-3	27*	-9	10	6	0
COC(=O)C1=C(C)N(Cc2ccc(Br)cc2)C(=S)NC1c1ccc(OC)cc1 (configuration not stated)	-2	-7	-2	/	-10	/	/
CC1(C)c2ccccc2N2CC(=O)NC21/C=C/c1ccco1 (configuration not stated)	1	2	13	0	-18	-2	/
C[C@H]1C2CC(OC(=O)NCc3ccccc3)C(C2)[C@H]2CCCCN21 (some centres not stated)	/	-5	1	/	3	/	/
Clc1nssc1=Nc1nncs1	3	2	97*	-5	0	7	92*
